The source made the active and inactive calls. No cut-off for these calls is given here.
Key:
Serine protease hepsin [1] = target: T1, Serine protease hepsin (Homo sapiens, UniProt P05981, D161E/R162K); assay: Inhibition of recombinant C-terminal His10-tagged human Hepsin (R45 to […] residues) D161E/ R162K double mutant expressed in mouse NS0 cells using Boc-QRR-AMC as substrate after 15 mins by automated fluorescence assay
How it was run: (§1)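 On-line assay integrated with the flow-synthesis platform: a 20 µL aliquot of each product solution captured automatically, HPLC-purified, then diluted and assayed.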

[2] = target: T2, Urokinase-type plasminogen activator (Homo sapiens, UniProt P00749); assay: Inhibition of recombinant C-terminal His10-tagged human uPA (M1 to L431 residues) expressed in mouse NS0 cells using Z-GGR-AMC as substrate after 15 mins by automated fluorescence assay; how it was run: as §1
Homo sapiens [3] = organism: Homo sapiens; assay: Selectivity ratio of IC50 for recombinant C-terminal His10-tagged human uPA (M1 to L431 residues) to IC50 for recombinant C-terminal His10-tagged human Hepsin (R45 to […] residues) D161E/ R162K double mutant by automated fluorescence assay
[4] = Chromatographic hydrophobicity index, log D of the compound at pH 7 by HPLC/UV analysis; type: physicochemical; details: buffer
Serine protease hepsin [5] = target: T3, Serine protease hepsin (Homo sapiens, UniProt P05981); assay: Inhibition of hepsin-mediated conversion of Pro-HGF into active form in human Hs578T cells assessed as decrease in MET phosphorylation at 100 nM preincubated for 30 mins followed by recombinant human pro-HGF addition measured after 30 mins by immunoblot method; type: cell-based
How it was run: (§2)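 Hs578T or HCC1937 breast cells incubated with DMSO or inhibitor, then 50 ng/mL recombinant human Pro-HGF added; MET pathway activation (phospho-MET) assessed by immunoblotting.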

Serine protease hepsin [6] = target: T3, Serine protease hepsin; assay: Inhibition of hepsin-mediated conversion of Pro-HGF into active form in human HCC1937 cells assessed as decrease in MET phosphorylation at 100 nM preincubated for 30 mins followed by recombinant human pro-HGF addition measured after 30 mins by immunoblot method; type: cell-based; how it was run: as §2
Serine protease hepsin [7] = target: T1, Serine protease hepsin; assay: Inhibition of recombinant C-terminal His10-tagged human Hepsin (R45 to […] residues) D161E/ R162K double mutant expressed in mouse NS0 cells using Boc-QRR-AMC as substrate after 15 mins by manual fluorescence assay
[8] = target: T2, Urokinase-type plasminogen activator; assay: Inhibition of recombinant C-terminal His10-tagged human uPA (M1 to L431 residues) expressed in mouse NS0 cells using Z-GGR-AMC as substrate after 15 mins by manual fluorescence assay
Homo sapiens [9] = organism: Homo sapiens; assay: Selectivity ratio of IC50 for recombinant C-terminal His10-tagged human uPA (M1 to L431 residues) to IC50 for recombinant C-terminal His10-tagged human Hepsin (R45 to […] residues) D161E/ R162K double mutant by manual fluorescence assay
[10] = target: T2, Urokinase-type plasminogen activator; assay: Inhibition of uPA (unknown origin)
How it was run: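 uPA inhibition was run as an on-line biochemical assay integrated into the automated flow-synthesis platform. A 20 µL aliquot of each product solution was automatically captured, HPLC-purified, diluted and assayed. Some samples were instead screened manually, either from platform-synthesized material or from off-line synthesis. The read-out is IC50.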

Serine protease hepsin [11] = target: T3, Serine protease hepsin; assay: Inhibition of doxycycline induced Hepsin in human MCF10A cells using Boc-QRR-AMC as substrate preincubated for 24 hrs followed by doxycycline induction for 24 hrs and subsequent addition of substrate by fluorescence assay; type: cell-based
Serine protease hepsin [12] = target: T3, Serine protease hepsin; assay: Inhibition of doxycycline induced Hepsin in human MCF10A cells assessed as prevention in loss of HAI-1 level at 10 uM preincubated for 30 mins followed by doxycycline addition measured after 6 hrs by Immunoblot assay; type: cell-based
How it was run: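 MCF10A-Indu20-hepsin cells (Dox-inducible hepsin) pretreated 30 min with compound or DMSO, then hepsin induced with 100 ng/mL doxycycline for 6 h; HAI-1 protein scored by immunoblot.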

Serine protease hepsin [13] = target: T3, Serine protease hepsin; assay: Inhibition of hepsin-mediated conversion of Pro-HGF into active form in human Hs578T cells assessed as decrease in MET phosphorylation at 1 to 10 uM preincubated for 30 mins followed by recombinant human pro-HGF addition measured after 30 mins by immunoblot method; type: cell-based; how it was run: as §2
Serine protease hepsin [14] = target: T3, Serine protease hepsin; assay: Inhibition of doxycycline induced hepsin-mediated loss of desmosomal junctions in human MCF10A cells at 1 to 10 uM preincubated for 30 mins followed by doxycycline addition measured after 6 hrs by desmoglein 2 staining-based confocal immunofluorescence microscopic analysis; type: cell-based
How it was run: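 MCF10A-Indu20-hepsin cells on coverslips pretreated 30 min with 1 or 10 µM compound or DMSO, then 100 ng/mL Dox for 6 h. Desmoglein 2 immunofluorescence: continuous pericellular staining scored positive, discontinuous or absent scored negative. Cells counted in 10 fields per treatment across three biological replicates; reported as percentages.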

Serine protease hepsin [15] = target: T3, Serine protease hepsin; assay: Inhibition of recombinant Hepsin (unknown origin)

T3 sequence (P05981 1-162 limits assumed): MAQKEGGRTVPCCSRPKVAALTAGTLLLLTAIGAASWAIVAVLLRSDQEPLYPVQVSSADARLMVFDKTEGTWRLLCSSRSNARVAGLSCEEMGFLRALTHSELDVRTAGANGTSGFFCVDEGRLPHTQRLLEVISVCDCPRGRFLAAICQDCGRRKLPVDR
T3 sequence (P05981 163-417 limits assumed): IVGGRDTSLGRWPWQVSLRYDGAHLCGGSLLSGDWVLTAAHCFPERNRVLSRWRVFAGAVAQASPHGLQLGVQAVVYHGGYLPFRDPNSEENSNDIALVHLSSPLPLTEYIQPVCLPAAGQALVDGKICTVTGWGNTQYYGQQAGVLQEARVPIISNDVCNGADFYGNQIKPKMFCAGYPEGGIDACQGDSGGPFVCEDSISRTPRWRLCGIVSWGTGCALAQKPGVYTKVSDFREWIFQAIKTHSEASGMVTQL

Compound | IC50 (Serine protease hepsin [1]) | IC50 [2] | Ratio IC50 (Homo sapiens [3]) | chromatographic logD [4] | other results
CCOC(=O)c1ccc(OC(=O)CCCCCNC(=N)N)cc1 [GABEXATE] | 0.383 µM |  |  |  | 
N=C(N)c1ccc(/C=C2\CCCC/C(=C\c3ccc(C(=N)N)cc3)C2=O)cc1 | 0.272 µM | 0.484 µM |  |  | 
Cc1ccc(S(=O)(=O)N(C)C(CC(C)C)C(=O)Nc2ccc(C(=N)N)cc2)cc1 (configuration not stated) | > 19 µM | 24 µM | < 1 | 1.8 | 
C[C@@H](Oc1cc(-c2cnn(C3CCNCC3)c2)cnc1N)c1c(Cl)ccc(F)c1Cl |  |  |  |  | inhibition (Serine protease hepsin [5]): Active; inhibition (Serine protease hepsin [6]): Active
Cc1ccc(C(=O)N[C@@H](C(=O)Nc2ccc(C(=N)N)cc2)C2CCCCC2)cc1 | 5 µM | 24.5 µM | 5 | 1.7 | 
N=C(N)c1cccc(C[C@H](NS(=O)(=O)c2ccc3ccccc3c2)C(=O)N2CCCC(C(=O)NCc3cccs3)C2)c1 (some centres not stated) | 0.676 µM | 2.43 µM |  |  | IC50 (Serine protease hepsin [7]): 0.33 µM; IC50 [8]: 6 µM; Ratio IC50 (Homo sapiens [9]): 18
Cc1ccc(S(=O)(=O)NC(CC(C)C)C(=O)Nc2ccc(C(=N)N)cc2)cc1 (configuration not stated) | 0.6 to 0.9 µM | 11 to 20 µM | 12 to 33 | 1.2 | 
CCCCC(NS(=O)(=O)c1ccc(C)cc1)C(=O)Nc1cccc(C(=N)N)c1 (configuration not stated) | 73 µM | 19 µM | 0.26 | 1.1 | 
COc1ccc(S(=O)(=O)N[C@@H](C(=O)Nc2ccc(C(=N)N)cc2)C2CCCCC2)cc1 | 0.3 µM | 12 µM | 40 | 1.3 | 
COC(=O)N1CCN(C(=O)[C@H](Cc2cccc(C(=N)N)c2)NS(=O)(=O)c2ccc3ccccc3c2)CC1 | 6.19 µM |  |  |  | 
Cc1ccc(S(=O)(=O)NC(C(=O)Nc2ccc(C(=N)N)cc2)C2CCOCC2)cc1 (configuration not stated) | 1.4 µM | > 19 µM | > 13 | 0.4 | 
CC1CNc2c(cccc2S(=O)(=O)N[C@@H](CCCN=C(N)N)C(=O)N2CC[C@H](C)CC2C(=O)O)C1 (some centres not stated) | > 10 µM |  |  |  | 
CCCCC(NS(=O)(=O)c1ccc(C)cc1)C(=O)Nc1ccc(Br)cc1 (configuration not stated) | 58 µM | 58 µM | 1 |  | 
CN(C)C(=O)N1CCN(C(=O)[C@@H](Cc2cccc(C(=N)N)c2)NS(=O)(=O)c2ccc3ccccc3c2)CC1 | 6.55 µM |  |  |  | IC50 [10]: > 10 µM
CCCCC(NS(=O)(=O)c1ccc(C)cc1)C(=O)Nc1ccc(C(=N)N)cc1 (configuration not stated) | 0.5 to 0.9 µM | 3 to 5 µM | 3 to 10 | 1.2 | 
Cc1ccc(S(=O)(=O)NC(CC(=O)Nc2ccc(C(=N)N)cc2)C2CCCCC2)cc1 (configuration not stated) | 11 µM | 68 µM | 6 | 1.4 | 
Cc1ccc(S(=O)(=O)NC(CC2CCCC2)C(=O)Nc2ccc(C(=N)N)cc2)cc1 (configuration not stated) | 0.7 µM | 16 µM | 23 | 1.5 | 

Compound | IC50 (Serine protease hepsin [1]) | IC50 [2] | Ratio IC50 (Homo sapiens [3]) | chromatographic logD [4] | other results
Cc1ccc(S(=O)(=O)N2CCCC2C(=O)Nc2ccc(C(=N)N)cc2)cc1 (configuration not stated) | 1.5 to 3 µM | 5.3 to 28 µM | 3 to 9 | 0.5 | 
Cc1ccc(S(=O)(=O)N[C@H](C(=O)Nc2ccc(C(=N)N)cc2)C2CCCCC2)cc1 |  |  |  | 1.3 | IC50 (Serine protease hepsin [7]): 0.22 µM
Cc1ccc(S(=O)(=O)NC(CCc2ccccc2)C(=O)Nc2ccc(C(=N)N)cc2)cc1 (configuration not stated) | 1.13 µM | > 10 µM |  |  | IC50 (Serine protease hepsin [7]): 0.87 µM; IC50 [8]: 26 µM; Ratio IC50 (Homo sapiens [9]): 30
Cc1ccc(S(=O)(=O)NCC(Cc2ccccc2)C(=O)Nc2ccc(C(=N)N)cc2)cc1 (configuration not stated) | 3 µM | 1 µM | 0.3 | 1.6 | 
Cc1ccc(S(=O)(=O)NC(C(=O)Nc2ccc(C(=N)N)cc2)c2ccccc2)cc1 (configuration not stated) |  |  |  | 0.9 | IC50 (Serine protease hepsin [7]): 0.25 µM; IC50 [8]: 60 µM
N=C(N)c1ccc(C[C@@H](NC(=O)CNS(=O)(=O)c2ccc3ccccc3c2)C(=O)N2CCCCC2)cc1 | 4.46 µM |  |  |  | 
Cc1ccc(NC(=O)N[C@@H](C(=O)Nc2ccc(C(=N)N)cc2)C2CCCCC2)cc1 | 2 µM | 43 µM | 22 | 1.5 | 
CCCCC(NS(=O)(=O)c1ccc(C)cc1)C(=O)Nc1ccc(C(=N)N)cc1F (configuration not stated) | 0.9 µM | 8 µM | 9 | 1.4 | 
Cc1ccc(S(=O)(=O)NC(C(=O)Nc2ccc(C(=N)N)cc2)C(C)C)cc1 (configuration not stated) | 1.8 µM | 7.2 µM | 4 | 0.8 | 
N=C(N)c1ccc(NC(=O)[C@H](NS(=O)(=O)c2ccccc2)C2CCCCC2)cc1 | 1.1 µM | 22 µM | 20 | 1.2 | 
COC(=O)C(Cc1cccc(C(=N)N)c1)NC(=O)CNS(=O)(=O)c1ccc(C)cc1 (configuration not stated) | 3.14 µM | > 10 µM |  |  | 
N=C(N)c1ccc(NC(=O)[C@H](NS(=O)(=O)c2ccc(C(F)(F)F)cc2)C2CCCCC2)cc1 | 0.68 µM | 4.7 µM | 7 | 1.7 | IC50 (Serine protease hepsin [7]): 0.85 µM; IC50 [8]: > 1950 µM; Ratio IC50 (Homo sapiens [9]): > 2300; IC50 (Serine protease hepsin [11]): 3.15 µM; inhibition (Serine protease hepsin [12]): inactive; inhibition (Serine protease hepsin [13]): Active
Cc1ccc(S(=O)(=O)NC(C(=O)Nc2ccc(C(=N)N)cc2)C2CCCC2)cc1 (configuration not stated) | 0.86 µM | 64 µM | 74 | 0.4 | 
CCOC(=O)N1CCN(C(=O)[C@@H](Cc2cccc(C(=N)N)c2)NS(=O)(=O)c2c(C(C)C)cc(C(C)C)cc2C(C)C)CC1 | 3.35 µM | 0.285 µM |  |  | IC50 (Serine protease hepsin [11]): 6.49 µM; inhibition (Serine protease hepsin [12]): inactive; inhibition (Serine protease hepsin [13]): Active; inhibition (Serine protease hepsin [14]): inactive; IC50 (Serine protease hepsin [15]): 3 µM
N=C(N)c1ccc(NC(=O)[C@H](NS(=O)(=O)c2ccc(Cl)cc2)C2CCCCC2)cc1 | 0.1 µM | 18 µM | 180 | 1.5 | 
N=C(N)NCCC[C@@H](NC(=O)c1ccc2ccccc2c1O)C(=O)N1CCC[C@@H]1C(N)=O | > 10 µM |  |  |  | 
N=C(N)c1ccc2cc(OC(=O)c3ccc(N=C(N)N)cc3)ccc2c1 [NAFAMOSTAT] | 0.005 µM |  |  |  | 
